For one series, the system named is A549. Kind of series: In vitro cytotoxicity against A-549 (human lung carcinoma) cell line. The series is classed as functional, cell-based. The procedure, abridged:
(§1)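 Growth-inhibition screen adapted from Bergeron et al. Cells were kept in exponential growth in EMEM with 5% FCS, 10^-2 M sodium bicarbonate, penicillin G and streptomycin (0.1 g/L each) and 2.0 mM L-glutamine. P-388 was grown as a suspension and seeded at 1 × 10^4 cells/well. A-549 and HT-29 were grown as monolayers and seeded at 2 × 10^4 cells/well.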

The test system of the next series is HT-29. Kind of series: In vitro cytotoxicity against HT-29 (human colon) cell line. It is filed as functional, cell-based. The procedure, abridged: as §1
The next series deals with P388. The series is described as follows: In vitro cytotoxicity against P-388 (mouse leukemia) cell line. It is filed as functional, cell-based. The method, boiled down:
as §1

A short description of series [1]: pKa value was determined by differential pulse polarography. It is filed as physicochemical.

As a reminder, the IC50 is the concentration that inhibits the measured activity by half. A higher IC50 goes with weaker potency. The pKa is the pH at which an ionisable group is half protonated. Low readings indicate a group that gives up its proton readily, high ones a group that holds its proton tightly. In the case of `Cc1ccc2nc3sc(N4CCN(C)CC4)nc3c(O)c2c1`, the IC50 in the series with A549 worked out at 29.6 µM; with HT-29, 17 µM; with P388 it was 16.9 µM. For the same molecule, the pKa in series [1] was 10.
The like results for `CSc1nc2c(O)c3cc(F)ccc3nc2s1` were, in that order, over 66.1 µM, over 66.1 µM, over 66.1 µM and 5.7.
Take `Cc1ccc2nc3sc(S(C)(=O)=O)nc3c(O)c2c1`: the IC50 in the series on A549, with HT-29 and in the series on P388 was over 60.4 µM each time. Also, the pKa in series [1] was determined as 4.
For `CSc1nc2c(O)c3cc(C)ccc3nc2s1`, the IC50 in the series with A549, in the series with HT-29 and with P388 was over 66.9 µM each time. This molecule yielded a pKa in series [1] of 4.6.
As for `CCN(CC)CCCNc1c2ccccc2nc2sc(SC)nc12`, the IC50 in the series with A549, with HT-29 and in the series with P388 was 6 µM throughout. Besides, in series [1], the pKa worked out at 7.5.
For `CS(=O)(=O)c1nc2c(O)c3cc(F)ccc3nc2s1`, the IC50 in the series on A549, in the series on HT-29 and in the series with P388 was 6 µM each time. In series [1], the pKa was 5.5.
Consider `CN1CCN(c2nc3c(O)c4ccccc4nc3s2)CC1`, for which the IC50 in the series on A549, in the series on HT-29 and in the series on P388 was 18.8 µM each time. In series [1], this molecule gave a pKa of 8.6.
Regarding `CSc1nc2c(O)c3ccccc3nc2s1`, the IC50 with A549, in the series with HT-29 and in the series on P388 was over 70.2 µM each time. The pKa in series [1] came out at 5.9.
`CS(=O)(=O)c1nc2c(O)c3ccccc3nc2s1`: the IC50 in the series on A549, in the series with HT-29 and in the series on P388 was 32.4 µM in each case. Moreover, in series [1], the pKa was 5.2.
On to `CCN(CC)CCNc1nc2c(O)c3ccccc3nc2s1`, for which the results for the IC50 in the series with A549, in the series with HT-29 and with P388 were 7.22 µM, 7.22 µM and 5.76 µM, respectively. This molecule had a pKa in series [1] of 9.3.
Take `CN1CCN(c2nc3c(O)c4cc(F)ccc4nc3s2)CC1`: the 50% inhibitory concentration (IC50) in the series with A549, in the series with HT-29 and with P388 was over 56.4 µM in each case. The pKa in series [1] worked out at 8.
As for `CSc1nc2c(N(C)CCCN(C)C)c3ccccc3nc2s1`, the IC50 in the series with A549, in the series on HT-29 and in the series with P388 was 12.1 µM each time. In series [1], this molecule returned a pKa of 6.5.
Take `CCN(CC)CCCNc1c2cc(C)ccc2nc2sc(SC)nc12`: the half-inhibitory concentration (IC50) in the series with A549, with HT-29 and in the series on P388 was 5.4 µM each time. The pKa in series [1] was determined as 7.9.
Consider `CCN(CC)CCNc1nc2c(O)c3cc(C)ccc3nc2s1`, for which the half-maximal inhibitory concentration (IC50) with A549 was found to be 5.6 µM; in the series on HT-29 it was 3.3 µM; in the series with P388, 3.3 µM. In series [1], the pKa was found to be 8.4.
Turning to `CCN(CC)CCNc1nc2c(O)c3cc(F)ccc3nc2s1`, the IC50 was determined as 2.9 µM in the series with A549, 5 µM in the series on HT-29 and 1.65 µM in the series on P388. The pKa in series [1] was found to be 8.3.
The like results for `Oc1c2ccccc2nc2sc(Cl)nc12` were, in that order, 11.6 µM, 11.6 µM, 5.3 µM and 5.9.
For `Oc1c2cc(F)ccc2nc2sc(Cl)nc12` the same measures were 7.4 µM, 7.4 µM, 7.4 µM and 4.9.
For `Cc1ccc2nc3sc(Cl)nc3c(O)c2c1` the same measures were 34.6 µM, 34.6 µM, 34.6 µM and 5.
